Consider 22 compounds from ChEMBL document CHEMBL5104168, “Design, synthesis, and antitumor study of a series of novel 1-Oxa-4-azaspironenone derivatives” (Bioorg Med Chem Lett, 2022).

One data set has as its system A549. Briefly: Anticancer activity against human A549 cells assessed as inhibition of cell proliferation. The class given is functional, cell-based.
The test system of data set [1] is MDA-MB-231. Briefly: Anticancer activity against human MDA-MB-231 cells assessed as inhibition of cell proliferation. The class given is functional, cell-based.
The test system of the next data set is HeLa. Briefly: Anticancer activity against human HeLa cells assessed as inhibition of cell proliferation. Format: functional, cell-based.
The test system of data set [2] is MDA-MB-231. The data set is described as follows: Induction of cell cycle arrest in human MDA-MB-231 cells assessed as accumulation of cells at G1 phase at 10 uM (reference value: 61.33 %). The class given is functional.
For data set [3], the system named is MDA-MB-231. Briefly: Induction of cell cycle arrest in human MDA-MB-231 cells assessed as accumulation of cells at G2 phase at 10 uM (reference value: 16.5 %). The class given is functional.
Data set [4] concerns MDA-MB-231. The data set is described as follows: Induction of cell cycle arrest in human MDA-MB-231 cells assessed as accumulation of cells at S phase at 10 uM (reference value: 21.17 %). Format: functional.
For data set [5], the system named is MDA-MB-231. Briefly: Induction of apoptosis in human MDA-MB-231 cells assessed as viable cells at 10 uM by Annexin V-FITC/propidium iodide staining based flow cytometric analysis (reference value: 93.6 %). The class given is functional. The note with it: read-out: Activity. A general note: Flow cytometry measures light scatter and fluorescence of single cells or particles in a stream.

The test system of data set [6] is MDA-MB-231. Briefly: Induction of apoptosis in human MDA-MB-231 cells assessed as early apoptotic cells at 10 uM by Annexin V-FITC/propidium iodide staining based flow cytometric analysis (reference value: 4.66 %). Format: functional. The method, boiled down:
(§1)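 MDA-MB-231 cells were cultured with compound at 10 μM. DMSO-treated cells served as the vehicle control and combretastatin A4 (10 μM) as the positive control. Cells were double-labelled with Annexin V-FITC and propidium iodide and analysed by flow cytometry. Population percentages were read from the quadrants: early-apoptotic, late-apoptotic and dead cells. Incubation time was not given.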

Data set [7] relates to MDA-MB-231. Briefly: Induction of apoptosis in human MDA-MB-231 cells assessed as late apoptotic cells at 10 uM by Annexin V-FITC/propidium iodide staining based flow cytometric analysis (reference value: 1.02 %). Format: functional. The gist of the method:
as §1

Data set [8] concerns MDA-MB-231. Briefly: Induction of apoptosis in human MDA-MB-231 cells assessed as dead cells at 10 uM by Annexin V-FITC/propidium iodide staining based flow cytometric analysis (reference value: 0.68 %). Format: functional. The method, boiled down: as §1
A short description of data set [9]: Cytotoxicity against HUVEC cells assessed as inhibition of cell growth. The conditions noted are these: human.

For the compound `O=C1C=CC2(OCC(=O)N2Cc2c(Cl)cccc2Cl)C2CC12` (configuration not stated), the values for the IC50 in the data set with A549, with MDA-MB-231 [1] and in the data set on HeLa were 8830 nM, 5520 nM and 1760 nM, respectively.

For `CCSC1CC(=O)CC(SCC)C12OCC(=O)N2Cc1ccc(C)cc1` (configuration not stated), the concentration for half-maximal inhibition (IC50) is 2300 nM in the data set on A549, 1360 nM in the data set on MDA-MB-231 [1] and 2410 nM in the data set on HeLa.

For the compound `COc1ccc(/C=C\c2cc(OC)c(OC)c(OC)c2)cc1O` [COMBRETASTATIN A4], the Activity came to 10.16% in the data set with MDA-MB-231 [2]; 57.38% in the data set on MDA-MB-231 [3]; 32.46% in the data set on MDA-MB-231 [4]; 17.2% with MDA-MB-231 [6]; 4.81% in the data set on MDA-MB-231 [7]; 0.35% in the data set with MDA-MB-231 [8]. For the same compound, in the data set on MDA-MB-231 [5], the viability at 10 µM came to 77.7%.

Consider `O=C1C=CC2(C=C1)OCC(=O)N2Cc1c(Cl)cccc1Cl`, for which the IC50 with A549 amounted to 4950 nM; in the data set on MDA-MB-231 [1], 120 nM; in the data set on HeLa, 290 nM.

Turning to `O=C1C=CC2(C=C1)OCC(=O)N2Cc1cccc(Cl)c1`, the values for the IC50 with A549, with MDA-MB-231 [1] and in the data set with HeLa were 3010 nM, 110 nM and 370 nM, respectively.

`O=C1C=CC2(C=C1)OCC(=O)N2Cc1ccc([N+](=O)[O-])cc1`: the IC50 worked out at 810 nM in the data set on A549, 210 nM in the data set on MDA-MB-231 [1] and 270 nM in the data set on HeLa.

With `O=C1C=CC2(C=C1)OCC(=O)N2Cc1ccccc1Cl`, the values for the 50% inhibitory concentration (IC50) with A549, in the data set with MDA-MB-231 [1] and in the data set with HeLa were 1050 nM, 70 nM and 360 nM, respectively.

Turning to `O=C1C=CC2(OCC(=O)N2Cc2ccc([N+](=O)[O-])cc2)C2CC12` (configuration not stated), the concentration for half-maximal inhibition (IC50) is more than 10000 nM in the data set with A549, 1200 nM with MDA-MB-231 [1] and 3860 nM with HeLa.

On to `COC(=O)C(C(=O)OC)C1CC(=O)C=CC12OCC(=O)N2Cc1cccc(Cl)c1` (configuration not stated), for which the IC50 in the data set with A549 came out at 260 nM; with MDA-MB-231 [1], 250 nM; with HeLa, 340 nM.

For `COC(=O)C(C(=O)OC)C1CC(=O)C=CC12OCC(=O)N2Cc1ccc(C)cc1` (configuration not stated), the IC50 with A549 stood at 9250 nM; in the data set on MDA-MB-231 [1], 340 nM; in the data set on HeLa, 410 nM.

As for `O=C1C=CC2(OCC(=O)N2Cc2cccc(Cl)c2)C2CC12` (configuration not stated), the IC50 was more than 10000 nM with A549, 460 nM in the data set on MDA-MB-231 [1] and 1730 nM in the data set with HeLa.

Turning to `O=C1C=CC2(OCC(=O)N2Cc2ccc(Br)cc2)C2CC12` (configuration not stated), the IC50 in the data set on A549 was 6090 nM; in the data set on MDA-MB-231 [1] it was 1120 nM; in the data set on HeLa, more than 10000 nM.

In the case of `O=C1C=CC2(C=C1)OCC(=O)N2Cc1ccc(Cl)cc1`, the IC50 with A549 is 1290 nM; in the data set on MDA-MB-231 [1] it was 110 nM; in the data set on HeLa, 410 nM; in data set [9] it was 44600 nM.

With `COC(=O)C(C(=O)OC)C1CC(=O)C=CC12OCC(=O)N2Cc1ccc(Cl)cc1` (configuration not stated), the results for the IC50 in the data set with A549, with MDA-MB-231 [1] and in the data set on HeLa were 9980 nM, 380 nM and 180 nM, respectively.

On to `CCSC1=CC(=O)CC(SCC)C12OCC(=O)N2Cc1c(Cl)cccc1Cl` (configuration not stated), for which the IC50 with A549 worked out at 9270 nM; with MDA-MB-231 [1], 120 nM; in the data set on HeLa, 210 nM.

With `CCSC1CC(=O)CC(SCC)C12OCC(=O)N2Cc1ccc(Cl)cc1` (configuration not stated), the IC50 is more than 10000 nM with A549, 260 nM in the data set on MDA-MB-231 [1] and 3920 nM in the data set with HeLa.

On to `O=C1C=CC2(OCC(=O)N2Cc2ccccc2Cl)C2CC12` (configuration not stated), for which the IC50 with A549 was 660 nM; in the data set with MDA-MB-231 [1] it was 420 nM; in the data set with HeLa, more than 10000 nM.

As to `Cc1ccc(CN2C(=O)COC23C=CC(=O)C=C3)cc1`, the IC50 with A549 was 260 nM; with MDA-MB-231 [1] it was 100 nM; with HeLa, 200 nM.

In the case of `O=C1C=CC2(C=C1)OCC(=O)N2Cc1ccc(Br)cc1`, the figures for the IC50 in the data set with A549, in the data set with MDA-MB-231 [1] and in the data set on HeLa were 190 nM, 80 nM and 150 nM, respectively.

Regarding `COC(=O)C(C(=O)OC)C1CC(=O)C=CC12OCC(=O)N2Cc1ccc(Br)cc1` (configuration not stated), the IC50 in the data set with A549 was determined as 2550 nM; in the data set on MDA-MB-231 [1], 1230 nM; in the data set on HeLa, 1060 nM.

With `O=C1C=CC2(OCC(=O)N2Cc2ccc(Cl)cc2)C2CC12` (configuration not stated), the 50% inhibitory concentration (IC50) in the data set on A549 is 6060 nM; in the data set on MDA-MB-231 [1], 100 nM; in the data set on HeLa it was more than 10000 nM; in data set [9] it was 83600 nM. In addition, the Activity in the data set with MDA-MB-231 [2] is on record as 53.57%; with MDA-MB-231 [3], 27.16%; in the data set with MDA-MB-231 [4], 19.28%; in the data set with MDA-MB-231 [6] it was 10.9%; in the data set on MDA-MB-231 [7] it was 3%; in the data set on MDA-MB-231 [8], 0.72%. In addition, the viability at 10 µM with MDA-MB-231 [5] worked out at 85.4%.

Consider `Cn1c(CCCC(=O)O)nc2cc(N(CCCl)CCCl)ccc21` [BENDAMUSTINE], for which the IC50 with HeLa was more than 20000 nM.

One may read the IC50 as the point on the concentration scale where inhibition reaches its midpoint.
